Test results: ChEMBL document CHEMBL1127483, “Synthesis and structure activity relationships of cis- and trans-2,3,4,4a,9,9a-hexahydro-1H-indeno[2,1-c]pyridines for 5-HT receptor subtypes” (J Med Chem, 1994)
pKi: −log10 of the molar value.

Legend:
[1] = target: T1, 5-hydroxytryptamine receptor 1A (Rattus norvegicus, UniProt P19327); assay: Binding affinity for 5-hydroxytryptamine 1A receptor with [3H]5-HT
T1 sequence (P19327 whole entry): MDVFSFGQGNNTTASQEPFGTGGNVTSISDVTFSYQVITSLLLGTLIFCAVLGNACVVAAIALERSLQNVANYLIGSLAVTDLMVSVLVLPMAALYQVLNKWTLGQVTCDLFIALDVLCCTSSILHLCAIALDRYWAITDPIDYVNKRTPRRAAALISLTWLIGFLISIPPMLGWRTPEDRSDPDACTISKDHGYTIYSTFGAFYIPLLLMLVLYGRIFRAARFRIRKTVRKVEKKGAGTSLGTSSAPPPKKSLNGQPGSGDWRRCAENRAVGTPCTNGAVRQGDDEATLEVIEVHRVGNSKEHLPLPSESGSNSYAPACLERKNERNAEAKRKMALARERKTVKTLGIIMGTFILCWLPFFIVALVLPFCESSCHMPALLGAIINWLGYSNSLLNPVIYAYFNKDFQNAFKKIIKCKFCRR
How it was run: (§1)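 [3H]5-HT binding to 5-HT1 sites. The 5-HT1A component was distinguished by masking 5-HT1A sites with 1 µM S-spiroxatrine. Values are geometric means.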

[2] = target: 5-hydroxytryptamine receptor 1B (Rattus norvegicus, UniProt P28564); assay: Inhibition of [3H]5-HT binding to 5-hydroxytryptamine 1B receptor; how it was run: as §1
[3] = target: Serotonin 2 (5-HT2) receptor (Rattus norvegicus, UniProt P30994+P08909+P14842); assay: Displacement of [3H]ketanserin from 5-hydroxytryptamine 2 receptor; format: protein assay

5-hydroxytryptamine receptor 1B, sequence (P28564 whole entry): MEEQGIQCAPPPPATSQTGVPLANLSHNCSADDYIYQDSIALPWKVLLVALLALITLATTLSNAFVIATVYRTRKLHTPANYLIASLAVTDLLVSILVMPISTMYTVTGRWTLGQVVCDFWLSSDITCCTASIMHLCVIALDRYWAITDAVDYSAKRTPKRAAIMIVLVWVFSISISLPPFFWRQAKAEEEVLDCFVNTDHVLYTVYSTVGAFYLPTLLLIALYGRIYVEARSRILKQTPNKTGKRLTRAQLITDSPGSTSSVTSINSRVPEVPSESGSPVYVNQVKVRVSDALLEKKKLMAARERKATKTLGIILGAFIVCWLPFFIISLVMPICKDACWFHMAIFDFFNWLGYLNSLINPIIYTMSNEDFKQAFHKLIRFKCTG

pKi [1] | pKi [2] | Ki [3] [nM] | Structure (SMILES)
9.23 | 6.05 | 28.9 | COc1cccc2c1C1CCN(CCNC(=O)c3ccc(F)cc3)CC1C2 (stereo not given)
8.70 | 6.49 | 33.4 | COc1cccc2c1C1CCN(CCCCN3C(=O)c4ccccc4S3(=O)=O)CC1C2 (stereo not given)
7.26 | 4.87 | 35.9 | COc1cccc2c1[C@@H]1CCN(CCCCN3C(=O)CC4(CCCC4)CC3=O)C[C@@H]1C2
6.16 | 4.02 | 17.4 | COc1cccc2c1[C@@H]1CCN(CCCN3C(=O)CC4(CCCC4)CC3=O)C[C@@H]1C2
7.29 | 5.13 | 15.9 | COc1cccc2c1[C@@H]1CCN(CCCN3C(=O)CC4(CCCC4)CC3=O)C[C@H]1C2
8.78 | 6.10 | 9.3 | COc1cccc2c1[C@@H]1CCN(CCCCN3C(=O)CC4(CCCC4)CC3=O)C[C@H]1C2
9.05 | 6.07 | 3 | COc1cccc2c1C1CCN(CCCN3C(=O)c4ccccc4S3(=O)=O)CC1C2 (stereo not given)
8.44 | 5.88 | 2.58 | COc1cccc2c1C1CCN(CCCCN3C(=O)C4C5C=CC(C6C=CC65)C4C3=O)CC1C2.Cl (trans isomer)

Structure (SMILES) | pKi [1] | pKi [2] | Ki [3] [nM]
CCCN1CC[C@H]2c3c(cccc3OC)C[C@@H]2C1 | 7.12 | 5.30 | 688
CCCN1CC[C@H]2c3c(cccc3OC)C[C@H]2C1 |  | 4.31 | 965
CCCN(CCC)C1CCc2cccc(O)c2C1 (stereo not given) [8-OH-DPAT] |  |  | > 10000
